NF-kB expr up: activators of NF-kB expression in neurons, primary screen, cell-based, HTS; fold change at 12.5 µM; human neuronal cells, NF-kB reporter expression; active compounds read high; AID 1239, 2008; actives 1.6% (n = 190,000); in the data active = fold change above about 3.3
STAT1 blocker: STAT1 signaling inhibitors, primary screen, cell-based, HTS, luciferase reporter; actives 0.35% (n = 200,000); NIH 3T3 STAT1-luciferase reporter, IFN-gamma, luminescence; AID 920, 2007; inhibition, % at 5.5 µM;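 active = inhibition above a set limit, the mean inhibition across all tested compounds plus 3 SD, cut at about 34% in these data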;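 note: 0% = IFN-gamma with DMSO and 100% = IFN-gamma with 300 µM nifuroxazide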
STAT3 inh: IL-6 driven STAT3 reporter inhibitors, primary screen, U3A cells, luciferase, luminescence, MLSCN library; AID 862, 2007; IL-6 STAT3-luciferase reporter; host cell line lacks STAT1; actives 0.89% (n = 190,000); inhibition, % at 5.5 µM;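 active = inhibition above the mean inhibition across all screened compounds plus 3 SD, cut at about 44% in these data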;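 note: 0% = DMSO only wells and 100% = 100 µM nifuroxazide control wells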
STAT1 act-1: STAT1 signaling activators, primary screen, cell-based, HTS, luciferase reporter. NIH 3T3 STAT1-luciferase reporter, IFN-gamma, luminescence; 100% = IFN-gamma alone, no compound. activation (% of control), % at 5.5 µM. actives 2.6% (n = 200,000);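 active = activation above the screen-wide mean activation plus 3 SD, cut at about 130% in these data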;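 note: raw ratio to IFN-gamma control signal so 100% means no change and 0% no light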
APP 5'UTR act: activators of APP 5'UTR luciferase reporter, primary screen, SH-SY5Y cells. SH-SY5Y APP 5'UTR luciferase reporter, luminescence; zero percent = DMSO vehicle wells. activation, % at 2 µM. actives 1% (n = 190,000). AID 1276, 2008;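 active = activation above a set limit, based on mean plus 3 SD of controls, cut at about 140% in these data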
STAT3 act-1: IL-6 driven STAT3 reporter potentiators, primary screen, U3A cells, luciferase, luminescence, MLSCN library | IL-6 STAT3-luciferase reporter; 100% = signal with IL-6 EC80 alone | activation (% of control), % at 5.6 µM | actives 0.91% (n = 190,000) | AID 871, 2007;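 active = activation above the screen-wide mean of compound activation plus 3 SD, cut at about 130% in these data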;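 note: 0% = background luminescence of wells with medium and substrate only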
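Material: human U3A cells carrying STAT3-luciferase construct. Measured by: reporter luminescence signal. Timing: compound 1 h, then IL-6 6 h at 37 °C.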
STAT3 act-2: STAT3 reporter potentiators, retest of hits, confirmation, U3A cells, luciferase, luminescence | shares compounds with STAT3 act-1 | IL-6 potentiation; U3A cells lack STAT1; 100 means same as IL-6 alone | potentiation (% of control), % at 5.7 µM | actives 64% (n = 1,200) | AID 1267, 2008;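 active = percent activation of the STAT3 luciferase reporter above a set limit taken from the earlier primary screen, cut at about 130% in these data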;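 note: 0% = background signal of medium plus substrate and 100% = median of IL-6 with DMSO wells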
NFkB act STAT3ct: NF-kB reporter activators in human cells, counter-screen for STAT3 activator project; shares compounds with STAT3 act-1; NF-kappaB reporter activation; activation (% of control), % at 5.7 µM; actives 11% (n = 1,200); in the data active = activation above about 120%;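 note: reporter induced by TNF-alpha stimulation; 100% = median of stimulated DMSO wells and 0% = no signal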
STAT1 act-2: STAT1 reporter activators, IFN-gamma induced, counter-screen for STAT3 activator project, cell-based, NIH 3T3, luciferase luminescence; shares compounds with STAT3 act-1; NIH 3T3 STAT1-luciferase reporter; activation (% of control), % at 5.7 µM; actives 13% (n = 1,200); AID 1318, 2008;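 active = activation above the solvent-only control well mean plus 3 SD, set per screening run, cut at about 120% in these data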;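 note: 100% = IFN-gamma with DMSO median signal so 100% means no change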
Numbers without * were called inactive; · = not tested or not shown. Shown are actives, neighbours in structure and some others; about 4.9% of the full set was active somewhere.

SMILES	NF-kB expr up	STAT1 blocker	STAT3 inh	STAT1 act-1	APP 5'UTR act	STAT3 act-1	STAT3 act-2	NFkB act STAT3ct	STAT1 act-2
O=C(COC(=O)/C=C/c1ccccc1[N+](=O)[O-])NCC(F)(F)F	1.1	21	-63	80	6	150*	163*	104	101
Clc1ccccc1OCc1nc(-c2ccc(Br)o2)no1	2.8	-25	-33	123	11	137*	126	110	125*
CN(C)S(=O)(=O)Oc1ccc(C(=O)Nc2cccc(C(F)(F)F)c2)cc1	0.91	13	23	87	26	86	·	·	·
N#Cc1ccccc1Oc1ccccc1C=O	1.1	-11	15	107	-5	91	·	·	·
COc1ccc(NC(=O)c2sc(SC)nc2N)cc1	3	-25	-35	124	77	136*	162*	127*	150*
Cc1cccc(NC(=O)CSc2nc3c([nH]c4ccccc43)c(=O)n2C)c1	0.8	19	-40	82	-10	146*	135*	95	87
COC(=O)c1sccc1NC(=O)c1ccc(Br)s1	1.4	10	-50	90	18	150*	146*	104	104
CCC(=O)NC1CCN(C(=S)NC)CC1	1.4	1	-6	97	-6	107	·	·	·
COc1ccc(C2c3[nH]c4ccccc4c3CCN2CCCn2cccn2)c(C)c1C (stereo not drawn)	0.88	2	-67	96	-13	163*	163*	101	95
CN(C)c1ccc(/C=C/c2ccncc2)cc1	2.5	-29	14	127	30	90	·	·	·
Cn1nnnc1SCc1nc2ccccc2s1	1.7	-12	-43	111	36	139*	139*	115	124*
Cc1ccc(C)n1-n1c(C)nc2sc(-c3ccccc3)cc2c1=O	2	-31	27	128	79	80	·	·	·
CC(C)=C1C2C=CC1C(C(=O)Nc1cccc(C)c1)C2C(=O)O (stereo not drawn)	0.78	4	-65	96	-2	160*	145*	100	97
Nc1c(C(=O)c2ccc(Br)s2)oc2ccccc12	1.8	-4	-82	104	9	177*	158*	115	110
Nc1ccccc1Sc1nc2ccccc2[nH]1	0.97	10	-34	90	-3	136*	159*	117	102
CC(=O)NC1C(OCc2ccccc2)OC2COC(c3ccccc3)OC2C1OCC(=O)O (stereo not drawn)	1.3	-3	6	101	7	97	·	·	·
Cc1ccc2cc(/C=N/NC(=O)CN3CCCCC3)c(Cl)nc2c1	1.2	-5	17	103	5	87	·	·	·
O=C(CSc1nnc(-c2ccc(O)cc2)o1)N1CCOCC1	1.6	-17	3	114	1	103	·	·	·
Cc1ccc(C(=O)Nc2ccc(F)cc2)o1	1.6	-11	8	109	20	96	·	·	·
Oc1ccc(Br)cc1-c1cc(-c2ccco2)[nH]n1	2	-1	-35	101	14	136*	128	107	116
Cc1[nH]c2ccccc2c1C1(O)C(=O)N(C(C)C)c2ccccc21 (stereo not drawn)	0.66	2	-38	98	-7	137*	121	106	102
CCOC(=O)c1[nH]c(C)c(CC(C)C)c1C	1.1	-7	8	104	-14	95	·	·	·
CC(=O)Nc1sc(N/N=C\c2ccccc2)nc1-c1cccs1	1.1	-4	-48	104	15	140*	177*	107	114
Cc1ccc(NC(=O)c2c(Cl)n(C)c3ccccc23)cc1	1.7	-9	-68	108	37	170*	190*	123*	132*
COc1ccc(-c2nnc(-c3ccc(N(C)C)cc3)o2)cc1	2.2	-13	15	112	-7	90	·	·	·
SMILES	NF-kB expr up	STAT1 blocker	STAT3 inh	STAT1 act-1	APP 5'UTR act	STAT3 act-1	STAT3 act-2	NFkB act STAT3ct	STAT1 act-2
Cc1cc(NC(=O)CN2CC(C)OC(C)C2)n(-c2nc3ccccc3s2)n1 (stereo not drawn)	1.3	-2	-59	102	-15	150*	133*	102	102
N#Cc1sc2nc(-c3ccccc3)cc(C(F)(F)F)c2c1N	1.1	5	-36	95	-5	148*	155*	104	112
CCN(CC)C(=S)NC(=O)c1cc(OC)c(OC)c(OC)c1	1	-2	5	99	-2	100	·	·	·
CC1(C)CC(=O)C2=C(C1)N(c1ccccc1C#N)C(N)=C(C#N)C2c1cccs1 (stereo not drawn)	0.82	2	-46	101	34	140*	149*	112	106
Cc1ccc2cccc(NC(=S)NC(=O)c3ccccc3)c2n1	1.1	12	-68	89	2	169*	170*	111	95
CCOC(=O)c1ccccc1N/C=C/C(=O)c1ccccc1	·	-17	5	116	13	104	·	·	·
COc1cc(NC(=O)c2cc(C3CC3)on2)c(OC)cc1Cl	1.1	1	-60	99	1	159*	150*	103	98
O=C(CSc1nc2ccccc2c(=O)n1CCCO)NCc1ccccc1	0.79	4	7	97	13	100	·	·	·
C/C(=N\Nc1ccc(S(=O)(=O)N2CCOCC2)cc1[N+](=O)[O-])C(C)C	1.2	-4	-4	102	11	104	·	·	·
CCN(CC)c1nc(-c2ccccn2)nc(-c2ccccc2)c1C#N	0.8	10	6	90	-2	96	·	·	·
NC(=O)C1(N2CCCCC2)CCN(c2ccc3nnc(-c4ccccc4)n3n2)CC1	0.78	-4	-7	104	-3	114	·	·	·

Compound activity (PubChem)
